Laboratory results: ChEMBL document CHEMBL3813634, “Antileishmanial and Cytotoxic Activity of Some Highly Oxidized Abietane Diterpenoids from the Bald Cypress, Taxodium distichum” (J Nat Prod, 2016)

Key:
[1] = test system: Leishmania donovani; experiment: Antileishmanial activity against Leishmania donovani LV82 promastigotes expressing red fluorescent protein after 72 hrs by flow cytometric analysis; format: functional, organism-based; conditions: LV82, 72 h
[2] = test system: Leishmania amazonensis; experiment: Antileishmanial activity against transgenic Leishmania amazonensis amastigotes infected in CD-1 mouse peritoneal macrophages assessed as beta-lactamase activity after 72 hrs by nitrocefin dye-based spectrophotometric analysis; format: functional, organism-based
Procedure, shortened: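 Beta-lactamase-expressing promastigotes grown in RPMI 1640 GlutaMAX with HEPES, adenosine, folate, RPMI vitamins, 10% heat-inactivated FBS (pH 6.9); added 5:1 to CD-1 mouse peritoneal macrophages (1 × 10⁵ cells/well) for 24 h at 34 °C, washed twice with HBSS, then exposed to test concentrations for 72 h at 34 °C.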

[3] = Selectivity index, ratio of IC50 for human HT-29 cells to IC50 for Leishmania amazonensis amastigotes; format: toxicity, cell-based; conditions: HT-29 cells versus Leishmania amazonensis amastigotes, read-out: Ratio IC50
Procedure, shortened: (§1)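 Selectivity index calculated as HT-29 cytotoxicity IC50 divided by antileishmanial IC50.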

[4] = Selectivity index, ratio of IC50 for human HT-29 cells to IC50 for Leishmania donovani LV82 promastigotes expressing red fluorescent protein; format: toxicity, cell-based; conditions: read-out: Ratio IC50; procedure, shortened: as §1
[5] = test system: HT-29; experiment: Cytotoxicity against human HT-29 cells after 72 hrs by SRB assay; format: cell-based; conditions: HT-29, 72 h
Procedure, shortened: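 HT-29 cells, 9500 per well, exposed to a range of concentrations in triplicate for 72 h; 10% DMSO in water as carrier/negative control, paclitaxel positive control.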

With `CC(C)c1cc(C=O)c([C@@]2(C)CCCC(C)(C)[C@@H]2C=O)cc1O` the IC50 [1] was > 10 µg/mL and the IC50 [2] was > 10 µg/mL.
For `CC(C)C1=C(O)C(=O)C2=C(C1=O)[C@@H](O)C[C@H]1C(C)(C)CCC[C@]21C`, the IC50 [1] was > 10 µg/mL and the IC50 [2] was > 10 µg/mL.
With `Cc1ccc2c3c1CCCC(C)(C)[C@@]3(O)C(=O)C(C(C)C)=C2` the IC50 [1] was > 10 µg/mL and the IC50 [2] was > 10 µg/mL.
In the case of `Cc1ccc2cc(C(C)C)c(O)c3c2c1CCCC(C)(C)O3`, the IC50 [1] is reported as > 10 µg/mL and the IC50 [2] is reported as > 10 µg/mL.
For `CC(C)c1cc2c(cc1O)[C@@]1(C)CCCC(C)(C)[C@@H]1[C@@H](O)C2=O`, the IC50 [1] was 24.6 µM, the selectivity ratio [3] was 2.1 and the IC50 [2] was 17.1 µM. It also gave a selectivity ratio [4] of 1.5 and an IC50 [5] of 36 µM.
For `COCC(=O)[C@H]1C(C)(C)CCC[C@]1(C)C1=C(O)C(=O)C(C(C)C)=CC1=O`, the IC50 [1] was 6.9 µM, the selectivity ratio [3] was 3.2 and the IC50 [2] was 1.4 µM. For the same compound, the selectivity ratio [4] was 0.6 and the IC50 [5] was 4.4 µM.
For `CC(C)c1cc2c(cc1O)[C@@]1(C)CCCC(C)(C)C1=C(O)C2=O`, the IC50 [1] was > 10 µg/mL and the IC50 [2] was > 10 µg/mL.
With `CO[C@@H]1C[C@H]2C(C)(C)CCC[C@]2(C)C2=C1C(=O)C(C(C)C)=C(O)C2=O` the IC50 [1] was > 10 µg/mL and the IC50 [2] was > 10 µg/mL.
With `Cc1ccc2c3c1CCCC(C)(C)C3C(=O)C(C(C)C)=C2` (racemic) the IC50 [1] was > 10 µg/mL and the IC50 [2] was > 10 µg/mL.
In the case of `CC(C)c1cc2c(c(O)c1O)[C@@]1(C)CCCC(C)(C)C1=C(O)C2=O` [14-DEOXYCOLEON U], the IC50 [1] is reported as > 60 µM, the selectivity ratio [3] is reported as 1 and the IC50 [2] is reported as 13 µM. The selectivity ratio [4] was < 0.27 and the IC50 [5] was 13.3 µM.
With `C[C@@H]1[C@H](O)[C@@H](C)/C=C/C=C/C=C/C=C/C=C/C=C/C=C/[C@H](O[C@@H]2O[C@H](C)[C@@H](O)[C@H](N)[C@@H]2O)C[C@@H]2O[C@](O)(C[C@@H](O)C[C@@H](O)[C@H](O)CC[C@@H](O)C[C@@H](O)CC(=O)O[C@H]1C)C[C@H](O)[C@H]2C(=O)O` [AMPHOTERICIN B] the IC50 [2] was 0.086 µM.
Compound `CC(C)c1cc2c(cc1O)[C@@]1(C)CCCC(C)(C)[C@@H]1CC2` [FERRUGINOL] has an IC50 [1] of 45.7 µM, a selectivity ratio [3] of 2.5 and an IC50 [2] of 15.4 µM. It also gave a selectivity ratio [4] of 0.9 and an IC50 [5] of 39.4 µM.
With `CC(C)C1=C(O)C(=O)C2=C(C1=O)[C@H](O)C[C@H]1C(C)(C)CCC[C@]21C` [HORMINONE] the IC50 [1] was > 10 µg/mL and the IC50 [2] was > 10 µg/mL.
In the case of `CC(C)C1=C(O)C(=O)C2=C(CC[C@H]3C(C)(C)CCC[C@]23C)C1=O` [ROYLEANONE], the IC50 [1] is reported as > 10 µg/mL and the IC50 [2] is reported as > 10 µg/mL.
For `CC(C)c1cc2c(cc1O)[C@@]1(C)CCCC(C)(C)[C@@H]1CC2=O` [SUGIOL], the IC50 [1] was > 10 µg/mL and the IC50 [2] was > 10 µg/mL.
For `CC(C)C1=CC2=CC(=O)[C@H]3C(C)(C)CCC[C@]3(C)C2=C(O)C1=O` [TAXODIONE], the IC50 [1] was 1.6 µM, the selectivity ratio [3] was 0.2 and the IC50 [2] was 14.3 µM. The selectivity ratio [4] was 1.6 and the IC50 [5] was 2.5 µM.
